Several values for one entry are separate records, joined by “and”; a condition that tells them apart may be missing. Equal values may be shown once. Numbered stars: 1 amine (or outer) side, 2 acyl side, 3 side chain; on linkers, the order of the positions; unused ones are H or OH. Peptide text beside a SMILES is read from it. * marks the point of attachment. NHcHex = C1CCC(N*)CC1; CO = O=C([*:1])[*:2]
Legend:
[1] = tested on: Rattus norvegicus; experiment: Antiovulatory activity in sc dosed CD rat assessed as blockade of ovulation administered as six doses at 1200, 1230, 1300, 1350, 1400 and 1450 hrs during proestrus stage measured during estrus stage by dissecting microscopic analysis; type: functional
How it was run: (§1)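 Cycling Charles River CD rats were given six subcutaneous injections of analogue in 0.1 mL propylene glycol on the afternoon of proestrus, and controls received vehicle alone. Rats were killed the next morning (estrus). Ovulating animals were scored and ova in the oviducts were counted under a dissecting microscope.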

[2] = tested on: Rattus norvegicus; experiment: Antiovulatory activity in CD rat assessed as blockade of ovulation at 1 mg, sc administered as six doses at 1200, 1230, 1300, 1350, 1400 and 1450 hrs during proestrus stage measured during estrus stage by dissecting microscopic analysis; type: functional; how it was run: as §1
[3] = biological target: T1, Gonadotropin-releasing hormone receptor (Rattus norvegicus) (UniProt P30969); experiment: In vitro antagonist activity at GNRHR in CD rat anterior pituitary gland assessed as inhibition of LH-RH-stimulated LH release at compound to LH-RH molar ratio of 1000 after 4 hrs by radioimmunoassay; details: concentration not given here
T1 sequence (whole entry): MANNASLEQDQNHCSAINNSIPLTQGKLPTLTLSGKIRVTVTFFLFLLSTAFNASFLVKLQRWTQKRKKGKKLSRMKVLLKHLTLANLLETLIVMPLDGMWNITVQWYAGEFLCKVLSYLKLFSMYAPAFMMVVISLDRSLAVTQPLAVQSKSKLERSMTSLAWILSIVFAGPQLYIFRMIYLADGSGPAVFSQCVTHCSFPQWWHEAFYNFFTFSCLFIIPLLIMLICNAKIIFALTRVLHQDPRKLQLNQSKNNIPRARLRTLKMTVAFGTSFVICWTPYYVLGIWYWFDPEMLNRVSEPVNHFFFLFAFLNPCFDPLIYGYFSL
How it was run: (§2)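 Anterior pituitaries from diestrus CD rats (200-250 g) were dissociated enzymatically (collagenase, hyaluronidase, then Viokase). Cells were cultured 4 days at 1.67 × 10^5 cells/mL in DME with 10% horse serum and 2.5% fetal calf serum, then washed serum-free. Duplicate cultures received LH-RH (2-5 × 10^-10 M) with a single analogue concentration in serum-free DME for 4 h at 37 °C. LH in the medium was measured by RIA and reported as % inhibition of LH-RH-stimulated release.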

[4] = biological target: T1, Gonadotropin-releasing hormone receptor (Rattus norvegicus); experiment: In vitro antagonist activity at GNRHR in CD rat anterior pituitary gland assessed as inhibition of LH-RH-stimulated LH release at compound to LH-RH molar ratio of 200 after 4 hrs by radioimmunoassay; details: concentration not given here; how it was run: as §2
[5] = biological target: T1, Gonadotropin-releasing hormone receptor (Rattus norvegicus); experiment: In vitro antagonist activity at GNRHR in CD rat anterior pituitary gland assessed as ratio of molar concentration of compound to LH-RH for inhibition of LH-RH-stimulated LH release after 4 hrs by radioimmunoassay
How it was run: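 Monolayers were cultured 4 days from dissociated anterior pituitary cells of diestrus CD rats. They were exposed in duplicate to LH-RH (2-5 × 10^-10 M) plus multiple analogue concentrations in serum-free DME for 4 h at 37 °C. LH in the medium was measured by radioimmunoassay. The ED50 molar ratio is the analogue:LH-RH molar ratio giving 50% inhibition of LH-RH-stimulated LH release.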

Row | SMILES | ED50 [1] [mg] | inhibition (INH) [2] [%] | inhibition [3] [%] | inhibition [4] | ED50 [5] [molar ratio]
1 | CCNC(=O)[C@@H]1CCCN1C(=O)[C@H](CCCNC(=N)N)NC(=O)[C@H](CC(C)C)NC(=O)[C@H](NC(=O)[C@H](Cc1ccc(O)cc1)NC(=O)[C@H](CO)NC(=O)[C@H](Cc1c[nH]c2ccccc12)NC(=O)[C@H](CCC(N)=O)NC(=O)OCc1ccccc1)[C@@H](O)c1ccccc1.Cl | 0.4 | 100 |  |  | 
2 | CCNC(=O)[C@@H]1CCCN1C(=O)[C@H](CCCNC(=N)N)NC(=O)[C@H](CC(C)C)NC(=O)[C@@H](C)NC(=O)[C@H](Cc1ccc(O)cc1)NC(=O)[C@H](CO)NC(=O)[C@H](Cc1c[nH]c2ccccc12)NC(=O)[C@H](CCC(N)=O)NC(=O)OCc1ccccc1.Cl | >3 | 20 | 100 |  | 
3 | CC(=O)O.CCNC(=O)[C@@H]1CCCN1C(=O)[C@H](CCCNC(=N)N)NC(=O)[C@H](CC(C)C)NC(=O)[C@@H](CO)NC(=O)[C@H](Cc1ccc(O)cc1)NC(=O)[C@H](CO)NC(=O)[C@H](Cc1c[nH]c2ccccc12)NC(=O)[C@H](CCC(N)=O)NC(=O)OCc1ccccc1 | >1 | 0 |  | 50% | 
4 | CC(C)C[C@H](NC(=O)[C@@H](Cc1ccccc1)NC(=O)[C@H](Cc1ccc(O)cc1)NC(=O)[C@H](CO)NC(=O)[C@H](Cc1c[nH]c2ccccc12)NC(=O)[C@H](CCC(N)=O)NC(=O)OCc1ccccc1)C(=O)N[C@@H](CCCNC(=N)N)C(=O)N1CCC[C@H]1C(=O)NCC(N)=O.Cl | >1 |  |  |  | 
5 | CC(C)C[C@H](NC(=O)[C@@H](Cc1ccccc1)NC(=O)[C@H](Cc1ccc(O)cc1)NC(=O)[C@H](CO)NC(=O)[C@H](Cc1c[nH]c2ccccc12)NC(=O)[C@H](CCC(N)=O)NC(=O)OCc1ccccc1)C(=O)N[C@@H](CCCNC(=N)N)C(=O)N1CCC[C@H]1C(=O)NCC(N)=O |  |  |  | 83% and 93% | 22
6 | CC(C)C[C@H](NC(=O)CNC(=O)[C@H](Cc1ccc(O)cc1)NC(=O)[C@H](CO)NC(=O)[C@H](Cc1c[nH]c2ccccc12)NC(=O)[C@H](CCC(N)=O)NC(=O)OC(C)(C)C)C(=O)N[C@@H](CCCNC(=N)N)C(=O)N1CCC[C@H]1C(=O)NCC(N)=O (HELM PEPTIDE1{[CC(C)(C)OC(=O)[*:2]].Q.W.S.Y.G.L.R.P.G.[am]}$$$$V2.0) |  |  | 15 |  | 
7 | CCNC(=O)CNC(=O)[C@@H]1CCCN1C(=O)[C@H](CCCNC(=N)N)NC(=O)[C@H](CC(C)C)NC(=O)CNC(=O)[C@H](Cc1ccc(O)cc1)NC(=O)[C@H](CO)NC(=O)[C@H](Cc1c[nH]c2ccccc12)NC(=O)[C@H](CCC(N)=O)NC(=O)OCc1ccccc1 (HELM PEPTIDE1{[O=C(OCc1ccccc1)[*:2]].Q.W.S.Y.G.L.R.P.G.[CCN[*:1]]}$$$$V2.0) |  |  | 40 |  | 
8 | CC(=O)O.CC(C)C[C@H](NC(=O)[C@@H](Cc1ccccc1)NC(=O)[C@H](Cc1ccc(O)cc1)NC(=O)[C@H](CO)NC(=O)[C@H](Cc1c[nH]c2ccccc12)NC(=O)[C@H](CCC(N)=O)NC(=O)OCc1ccccc1)C(=O)N[C@@H](CCCNC(=N)N)C(=O)N1CCC[C@H]1C(=O)NCC(N)=O | >3 | 20 |  |  | 
9 | CC(C)C[C@H](NC(=O)CNC(=O)[C@H](Cc1ccc(O)cc1)NC(=O)[C@H](CO)NC(=O)[C@H](Cc1c[nH]c2ccccc12)NC(=O)[C@H](CC(C)C)NC(=O)OCc1ccccc1)C(=O)N[C@@H](CCCNC(=N)N)C(=O)N1CCC[C@H]1C(=O)NCC(N)=O.Cl (HELM PEPTIDE1{[O=C(OCc1ccccc1)[*:2]].L.W.S.Y.G.L.R.P.G.[am]}$$$$V2.0) | >3 | 40 | 95 |  | 750
10 | CC(C)C[C@H](NC(=O)CNC(=O)[C@H](Cc1ccc(O)cc1)NC(=O)[C@H](CO)NC(=O)[C@H](Cc1c[nH]c2ccccc12)NC(=O)[C@H](CC(N)=O)NC(=O)OCc1ccccc1)C(=O)N[C@@H](CCCNC(=N)N)C(=O)N1CCC[C@H]1C(=O)NCC(N)=O (HELM PEPTIDE1{[O=C(OCc1ccccc1)[*:2]].N.W.S.Y.G.L.R.P.G.[am]}$$$$V2.0) |  |  | 35 |  | 
11 | CC[C@H](C)[C@H](NC(=O)OCc1ccccc1)C(=O)N[C@@H](Cc1c[nH]c2ccccc12)C(=O)N[C@@H](CO)C(=O)N[C@@H](Cc1ccc(O)cc1)C(=O)NCC(=O)N[C@@H](CC(C)C)C(=O)N[C@@H](CCCNC(=N)N)C(=O)N1CCC[C@H]1C(=O)NCC(N)=O.Cl (HELM PEPTIDE1{[O=C(OCc1ccccc1)[*:2]].I.W.S.Y.G.L.R.P.G.[am]}$$$$V2.0) | >1 | 20 | 70 |  | 
12 | CC(C)C[C@H](NC(=O)[C@@H](Cc1ccc(O)cc1)NC(=O)[C@H](Cc1ccc(O)cc1)NC(=O)[C@H](CO)NC(=O)[C@H](Cc1c[nH]c2ccccc12)NC(=O)[C@@H](Cc1ccccc1)NC(=O)OCc1ccccc1)C(=O)N[C@@H](CCCNC(=N)N)C(=O)N1CCC[C@H]1C(=O)NCC(N)=O.Cl | >1 | 0 |  | 83% | 
13 | CC(C)C[C@H](NC(=O)CNC(=O)[C@H](Cc1ccc(O)cc1)NC(=O)[C@H](CO)NC(=O)[C@H](Cc1c[nH]c2ccccc12)NC(=O)[C@H](Cc1ccc(O)cc1)NC(=O)OCc1ccccc1)C(=O)N[C@@H](CCCNC(=N)N)C(=O)N1CCC[C@H]1C(=O)NCC(N)=O (HELM PEPTIDE1{[O=C(OCc1ccccc1)[*:2]].Y.W.S.Y.G.L.R.P.G.[am]}$$$$V2.0) |  |  | 16 |  | 
14 | CCNC(=O)[C@@H]1CCCN1C(=O)[C@H](CCCNC(=N)N)NC(=O)[C@H](CC(C)C)NC(=O)CNC(=O)[C@H](Cc1ccc(O)cc1)NC(=O)[C@H](CO)NC(=O)[C@H](Cc1c[nH]c2ccccc12)NC(=O)[C@H](CC(C)C)NC(=O)OCc1ccccc1.Cl | >1 | 20 | 81 |  | 
15 | CC(C)C[C@H](NC(=O)CNC(=O)[C@H](Cc1ccc(O)cc1)NC(=O)[C@H](CO)NC(=O)[C@H](Cc1c[nH]c2ccccc12)NC(=O)Cc1ccccc1)C(=O)N[C@@H](CCCNC(=N)N)C(=O)N1CCC[C@H]1C(=O)NCC(N)=O (HELM PEPTIDE1{[O=C(Cc1ccccc1)[*:2]].W.S.Y.G.L.R.P.G.[am]}$$$$V2.0) |  |  | 51 |  | 
16 | CC(C)C[C@H](NC(=O)CNC(=O)[C@H](Cc1ccc(O)cc1)NC(=O)[C@H](CO)NC(=O)[C@H](Cc1c[nH]c2ccccc12)NC(=O)[C@H](CCC(N)=O)NC=O)C(=O)N[C@@H](CCCNC(=N)N)C(=O)N1CCC[C@H]1C(=O)NCC(N)=O (HELM PEPTIDE1{[O=C[*:2]].Q.W.S.Y.G.L.R.P.G.[am]}$$$$V2.0) |  |  | 0 |  | 
17 | CC(C)C[C@H](NC(=O)CNC(=O)[C@H](Cc1ccc(O)cc1)NC(=O)[C@H](CO)NC(=O)[C@H](Cc1c[nH]c2ccccc12)NC(=O)[C@@H](NC(=O)OCc1ccccc1)C(C)C)C(=O)N[C@@H](CCCNC(=N)N)C(=O)N1CCC[C@H]1C(=O)NCC(N)=O (HELM PEPTIDE1{[O=C(OCc1ccccc1)[*:2]].V.W.S.Y.G.L.R.P.G.[am]}$$$$V2.0) |  |  | 48 |  | 
18 | CC(C)C[C@H](NC(=O)CNC(=O)[C@H](Cc1ccc(O)cc1)NC(=O)[C@H](CO)NC(=O)[C@H](Cc1c[nH]c2ccccc12)NC(=O)NC1CCCCC1)C(=O)N[C@@H](CCCNC(=N)N)C(=O)N1CCC[C@H]1C(=O)NCC(N)=O ({NHcHex-CO}-WSYGLRPG-NH2) |  |  | 19 |  | 
19 | CC(C)C[C@H](NC(=O)[C@@H](CO)NC(=O)[C@H](Cc1ccc(O)cc1)NC(=O)[C@H](CO)NC(=O)[C@H](Cc1c[nH]c2ccccc12)NC(=O)[C@H](COCc1ccccc1)NC(=O)OC(C)(C)C)C(=O)N[C@@H](CCCNC(=N)N)C(=O)N1CCC[C@H]1C(=O)NCC(N)=O.Cl | >1 | 0 |  | 68% | 
20 | CC(=O)O.CCNC(=O)[C@@H]1CCCN1C(=O)[C@H](CCCNC(=N)N)NC(=O)[C@H](CC(C)C)NC(=O)[C@@H](Cc1ccc(OC)cc1)NC(=O)[C@H](Cc1ccc(O)cc1)NC(=O)[C@H](CO)NC(=O)[C@H](Cc1c[nH]c2ccccc12)NC(=O)[C@H](COCc1ccccc1)NS(C)(=O)=O | >1 | 0 |  | 75% | 

Source: ChEMBL document CHEMBL3272173, “Synthesis and biological activity of peptide antagonists of luliberin (luteinizing hormone-releasing hormone)” (J Med Chem, 1979)
